The target of series [1] is T1, Nuclear factor erythroid 2-related factor 2 (Homo sapiens) (UniProt Q16236).
T1 sequence (whole entry): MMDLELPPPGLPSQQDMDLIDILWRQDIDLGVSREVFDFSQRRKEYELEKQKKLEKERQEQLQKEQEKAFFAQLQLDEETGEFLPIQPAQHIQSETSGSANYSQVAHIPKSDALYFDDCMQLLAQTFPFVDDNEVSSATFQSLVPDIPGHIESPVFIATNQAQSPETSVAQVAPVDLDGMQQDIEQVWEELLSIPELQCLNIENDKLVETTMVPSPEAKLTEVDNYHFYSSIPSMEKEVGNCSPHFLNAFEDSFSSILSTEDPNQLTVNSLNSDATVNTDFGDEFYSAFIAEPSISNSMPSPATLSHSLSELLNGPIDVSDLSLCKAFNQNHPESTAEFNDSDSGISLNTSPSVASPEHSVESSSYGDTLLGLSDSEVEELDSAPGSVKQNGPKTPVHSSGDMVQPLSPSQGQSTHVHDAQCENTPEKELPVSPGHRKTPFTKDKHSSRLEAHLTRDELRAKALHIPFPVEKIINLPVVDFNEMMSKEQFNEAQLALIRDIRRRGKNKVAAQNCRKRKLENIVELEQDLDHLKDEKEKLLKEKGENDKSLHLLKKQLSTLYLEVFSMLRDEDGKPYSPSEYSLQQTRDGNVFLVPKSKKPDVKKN
Description: Activation of Nrf2 in human HepG2-ARE-C8 cells assessed as induction of ARE-mediated luciferase activity at 1 uM after 24 hrs by luciferase reporter gene assay relative to control. Type of series: cell-based. An outline of the steps:
(§1)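 HepG2-ARE-C8 cells stably carrying ARE-luciferase, grown in DMEM with 10% FBS at 37 °C and 5% CO2. Seeded at 5 × 10^4 cells/well, left overnight, then given compound diluted from a 10 mM DMSO stock for 24 h. Cells lysed and luciferase read as RLU. Inductivity = (RLUtest − RLUblank)/(RLUcontrol − RLUblank), with DMSO as control. Mean ± SEM of three experiments.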
For orientation: A reporter such as luciferase makes a cellular process visible.

For series [2], the target named is T1, Nuclear factor erythroid 2-related factor 2 (Homo sapiens). Description: Activation of Nrf2 in human HepG2-ARE-C8 cells assessed as induction of ARE-mediated luciferase activity at 0.01 uM after 24 hrs by luciferase reporter gene assay relative to control. Type of series: cell-based. The gist of the method: as §1
Series [3] has the same target. Description: Activation of Nrf2 in human HepG2-ARE-C8 cells assessed as induction of ARE-mediated luciferase activity at 80 uM after 24 hrs by luciferase reporter gene assay relative to control. It counts as cell-based. An outline of the steps: as §1
The nature of series [4]: Lipophilicity, log D of the compound at pH 7.4 by potentiometric titration method. Type of series: physicochemical. The note with it: buffer. An outline of the steps: (§2)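 Intrinsic aqueous solubility and logD at pH 7.4 determined by Avdeef-Bucher potentiometric titration on a pION Gemini Profiler.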
Series [5] has as its target T1, Nuclear factor erythroid 2-related factor 2 (Homo sapiens). In words: Activation of Nrf2 in human HepG2-ARE-C8 cells assessed as induction of ARE-mediated luciferase activity at 20 uM after 24 hrs by luciferase reporter gene assay relative to control. Type of series: cell-based. An outline of the steps: as §1
Series [6] shares this target. Description: Activation of Nrf2 in human HepG2-ARE-C8 cells assessed as induction of ARE-mediated luciferase activity at 0.1 uM after 24 hrs by luciferase reporter gene assay relative to control. It counts as cell-based. An outline of the steps: as §1
The test system of another series is HepG2. Description: Cytotoxicity against human HepG2 cells at 80 uM after 24 hrs by MTT assay. It counts as cell-based. Conditions: hepg2, 24 h. In general terms: Tetrazolium assays rely on reduction of a dye to a coloured formazan, in cell work by metabolically active cells.
The nature of series [7]: Intrinsic aqueous solubility of the compound by potentiometric titration method. Type of series: physicochemical. An outline of the steps: as §2
Series [8] addresses T1, Nuclear factor erythroid 2-related factor 2 (Homo sapiens). Description: Activation of Nrf2 in human HepG2-ARE-C8 cells assessed as induction of ARE-mediated luciferase activity at 40 uM after 24 hrs by luciferase reporter gene assay relative to control. Type of series: cell-based. An outline of the steps: as §1
Series [9] concerns L02. Description: Cytotoxicity against human LO2 cells at 160 uM after 24 hrs by MTT assay. It counts as cell-based. Conditions: l02, 24 h. An outline of the steps: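 LO2 cells plated for 12 h, then treated for 24 h with 0, 0.2, 2, 20, 40, 80 or 160 μM compound diluted in medium from a DMSO stock. MTT (5 mg/mL stock) added for 4 h, formazan dissolved in DMSO, A570 read. Viability computed from OD relative to DMSO control and blank. Mean ± SD of three experiments.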

The subject of series [10] is L02. In words: Hepatoprotective activity against APAP-induced cell injury in human LO2 cells assessed as increase in cell viability at 20 uM pretreated for 24 hrs followed by APAP treatment measured after 24 hrs by MTT assay. Type of series: functional. An outline of the steps:
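LO2 cells plated for 12 h and pretreated for 24 h with 5, 10 or 20 μM compound. One arm was first transfected with 50 nM Nrf2 siRNA before receiving 20 μM compound. Medium then replaced with medium containing 8 mM APAP for 24 h. Viability by MTT at A570. Mean ± SD of three experiments.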

Structures are written as SMILES. Values after ≈ are worked out from the molar mass of the structure shown. Active and inactive are the calls of the source. No cut-off for these calls is given here.

With `CC(C)(C)c1ccc(-c2noc(-c3ccc(F)c(F)c3)n2)cc1`, the Activity in [1] was 2.91; in [2], 1.35; in series [3] it was 24; in series [5], 8.35; in [6], 2.88; in the series with HepG2, “Non-Toxic”. Further, the Activity in series [8] worked out at 13.2. In [4], the logD is 3.92. This compound gave a solubility in [7] of 91 µM (≈ 28.6 µg/mL).

For `Cc1ccc(-c2noc(-c3ccc(F)c(F)c3)n2)cc1`, the Activity in [1] is 1.85; in [2], 0.67; in series [3], 10.2; in series [5], 2.51; in [6] it was 1.22; with HepG2, “Non-Toxic”. The Activity in series [8] amounted to 6.62. In series [4], this compound yielded a logD of 4.16. Further, the solubility in series [7] came to 35 µM (≈ 9.53 µg/mL).

On to `Fc1ccc(-c2nc(-c3ccc(Br)cc3)no2)cc1F`, for which the Activity is 4.49 in series [1]; 2.68 in [2]; 18.2 in [3]; 8.65 in series [5]; 3.78 in series [6]; “Non-Toxic” in the series with HepG2. Moreover, the Activity in series [8] was 12.2. Further, the logD in series [4] is 3.91. The compound also displayed a solubility in series [7] of 77 µM (≈ 26 µg/mL).

As to `Cc1cccc(-c2noc(-c3ccc(F)c(F)c3)n2)n1`, the Activity in series [1] is 2.65; in series [2], 1.16; in series [3], 5.68; in [5], 3.96; in [6], 1.08; with HepG2, “Non-Toxic”. In addition, the Activity in [8] came to 4.46. This compound yielded a log distribution coefficient (logD) in series [4] of 2.86. Further, the solubility in series [7] worked out at 200 µM (≈ 54.6 µg/mL).

`COc1cccc(-c2noc(-c3ccc(F)c(F)c3)n2)c1`: the Activity in series [1] was 5.35; in [2] it was 1.63; in [3], 16.4; in series [5] it was 14.2; in series [6], 1.87; in the series on HepG2 it was “Non-Toxic”. The Activity in series [8] came out at 15.2. For the same compound, the logD in series [4] amounted to 3.91. Also, the concentration in solution in [7] (solubility) came to 86 µM (≈ 24.8 µg/mL).

With `Fc1ccc(-c2nc(-c3ccc4nc[nH]c4c3)no2)cc1`, the results for the Activity (in series [2]; in the series with L02 [9]; in the series with HepG2) were 1.57, “<= 20%” and “Non-Toxic”, respectively.

On to `Fc1ccc(-c2nc(-c3ccccn3)no2)cc1F`, for which the Activity was 1.05 in [1]; 0.65 in [2]; 2.55 in [3]; 1.31 in [5]; 0.83 in [6]; “Non-Toxic” in the series with HepG2. In series [8], the Activity stood at 1.32.

In the case of `Clc1cccc(-c2nc(-c3ccc4nc[nH]c4c3)no2)c1`, the Activity in series [1] was 4.78; in series [2], 1.74; in series [3] it was 19.1; in [5], 12.8; in [6], 3.23; in the series with HepG2 it was “Non-Toxic”. In [8], the Activity turned out to be 13.2.

As for `Fc1ccc(-c2nc(-c3cccnc3)no2)cc1F`, the Activity in [1] is 2.02; in series [2], 1.45; in [3], 4.15; in series [5] it was 3.15; in [6] it was 1.71; in the series on HepG2, “Non-Toxic”. Besides, the Activity in series [8] turned out to be 3.15.

For the compound `CN(C)C=O`, the Activity in series [1] is 1.1; in series [2] it was 0.82; in series [5], 1.65; in series [6], 1; in series [8] it was 2.97. In the series on L02 [10], the result was Active.

With `Fc1ccc(-c2nc(-c3ccc4nc[nH]c4c3)no2)cc1F`, the Activity in series [1] was 12.3; in series [2], 1.46; in [3], 49.9; in series [5] it was 24; in the series on L02 [9], “<= 20%”; in series [6] it was 6.21. The Activity entry is “Non-Toxic” in the series with HepG2 and 42.6 in series [8]. Further, in series [4], the logD was found to be 3.3. Moreover, the solubility in [7] was 99 µM (≈ 29.5 µg/mL).

`Cc1ccnc(-c2noc(-c3ccc(F)c(F)c3)n2)c1`: the Activity in series [1] was 2.04; in series [2] it was 0.63; in series [3] it was 10.6; in series [5], 8.96; in series [6], 1.06; in the series on HepG2, “Non-Toxic”. Moreover, the Activity in [8] was determined as 9.76. For the same compound, the logD in [4] is 2.65. For the same compound, in series [7], the concentration in solution (solubility) came to 220 µM (≈ 60.1 µg/mL).

Turning to `Fc1ccc(-c2nc(-c3ccc4nc[nH]c4c3)no2)c(Br)c1`, the Activity in series [1] was 4.18; in series [2] it was 1.01; in series [3] it was 25.1; in series [5], 12.1; in series [6], 2.65; in the series with HepG2 it was “Non-Toxic”. Further, in series [8], the Activity turned out to be 21.6.

For `Fc1ccc(-c2nc(-c3cnccn3)no2)cc1F`, the Activity is 1.95 in [1]; 1.13 in series [2]; 3.35 in series [3]; 1.81 in [5]; 1.43 in series [6]; “Non-Toxic” in the series with HepG2. Also, the Activity in series [8] was found to be 2.83.

As to `Fc1ccc(-c2nc(-c3ccc4nc[nH]c4c3)no2)cc1Br`, the Activity in [1] is 1.89; in series [2], 1.68; in series [3], 4.84; in series [5] it was 3.46; in series [6], 1.36; with HepG2 it was “Non-Toxic”. Also, the Activity in series [8] was determined as 3.92.

`Fc1ccc(-c2nc(-c3ccc(-c4ccccc4)cc3)no2)cc1F`: the Activity in series [1] was 6.75; in series [2], 1.15; in series [3] it was 14.7; in [5], 8.54; in series [6], 1.25; in the series on HepG2, “Non-Toxic”. Moreover, the Activity in [8] was determined as 10.8. Moreover, the log distribution coefficient (logD) in series [4] stood at 4.75. In series [7], this compound showed a solubility of 16 µM (≈ 5.35 µg/mL).

For the compound `Fc1ccc(-c2nc(-c3cccc4[nH]ccc34)no2)cc1F`, the Activity in series [1] is 2.01; in [2] it was 0.83; in [3], 4.02; in series [5] it was 2.36; in series [6] it was 1.88; with HepG2, “Non-Toxic”. The Activity in series [8] was 3.77.

Take `Fc1ccc(-c2nc(-c3ccccc3Br)no2)cc1F`: the Activity in [1] is 1.76; in series [2], 0.58; in series [3] it was 3.63; in [5], 1.98; in series [6], 1.16; in the series on HepG2, “Non-Toxic”. Further, the Activity in series [8] turned out to be 2.63.

With `Fc1cccc(-c2nc(-c3ccc4nc[nH]c4c3)no2)c1`, the Activity in series [1] was 4.49; in series [2], 1.21; in series [3], 14.1; in [5] it was 8.83; in [6], 2.69; in the series with HepG2, “Non-Toxic”. The Activity in series [8] amounted to 12.4.

`Fc1ccc(-c2nc(-c3ccc4ccccc4c3)no2)cc1F`: the Activity in [1] was 1.52; in series [2] it was 1.16; in series [3] it was 3.57; in series [5] it was 1.96; in series [6] it was 1.27; with HepG2 it was “Non-Toxic”. The Activity in series [8] amounted to 1.96.

Broadly, the logD is the decadic logarithm of the distribution of all forms, ionised or not, between an organic phase and buffer at a given pH. Read a high logD as higher lipophilicity. For orientation: solubility means the dissolved amount per volume that the medium holds. High values mean a readily soluble substance, low ones a poorly soluble substance.
